This is a sample that favours compounds with a hit; in the whole collection about 2.5% have one here.
NR2E3 ag-1 – NR2E3 (human) agonism; Q9Y5X4; GST-NR2E3/biotin-RetCOR TR-FRET, 1536-well; inhibition of corepressor binding, % at 4.78 µM; 320,000 tested, 0.12% active;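 active means percent inhibition above the cutoff of mean plus 3 SD of all tested compounds, set per screening campaign, cut at about 20% in these data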;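 further: 0% = DMSO wells and 100% = biotin wells as full block of FRET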
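Test system – NR2E3–RetCOR corepressor complex · Quantity – NR2E3 fusion 1.35 nM · Buffer or medium – Tris pH 7.5 · Incubation – Compound–protein incubation for 5 h at 4 °C · Technique – TR-FRET, Eu(K)-anti-GST donor, streptavidin-D2 acceptor, ex 340, em 617/671 nm · Evaluation – percent inhibition of 671/617 nm emission ratio versus biotin and DMSO controls · Plate – 1536-well format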
proKLK7 act – activators of human kallikrein-7 zymogen | purified proKLK7, EDANS-DABCYL substrate fluorescence; 100% is mature enzyme control, 0% vehicle | P49862 | 370,000 tested, 0.9% active | AID 652039 | activation, % at 7 µM;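 active means activation above the mean of all tested compounds plus 3 SD, computed per campaign excluding outliers beyond control limits, cut at about 13% in these data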
ADAM17 inh – ADAM17 inhibition, QFRET primary screen; 370,000 tested, 0.83% active; recombinant ADAM17, EDANS/DABCYL FRET peptide cleavage; AID 720648; P78536; inhibition, % at 6.95 µM;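 active means inhibition above the mean of compounds lying between control limits plus 3 SD, set per campaign, cut at about 8.5% in these data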;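 further: 0% = DMSO-only wells as the low control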
ADAM10 inh – inhibitors of human ADAM10. recombinant ADAM10, EDANS/DABCYL FRET peptide cleavage, 3 h. inhibition, % at 7 µM. 370,000 tested, 0.62% active. AID 720582;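 active means inhibition above a per-campaign cutoff equal to the mean of compounds falling between control-based bounds plus 3 SD, cut at about 20% in these data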;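 further: 0% = DMSO wells while the 100% control is not disclosed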
NR2E3 ag-2 – human photoreceptor-specific nuclear receptor agonism | 360,000 tested, 0.35% active | Q9Y5X4 | CHO-S Gal4-NCOR/VP16-NR2E3 two-hybrid, luciferase | inhibition of corepressor binding, % at 3.98 µM | AID 602229;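 active means inhibition above the mean of all tested compounds plus 3 SD, cut at about 70% in these data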;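 further: 0% = DMSO with NR2E3 transfected cells and 100% = cells lacking NR2E3 construct; higher means lower luciferase signal from less NR2E3 corepressor binding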
JMJD2C inh – human JMJD2C demethylase inhibition | GST-JMJD2C(1-420) H3K9me3 demethylation, DELFIA europium | inhibition, % at 2.35 µM | 330,000 tested, 0.069% active;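 active means more than half of a compound's replicate wells show inhibition beyond 50%, single wells judged on their own value; inconclusive means some, but no more than half, of replicates pass 50% inhibition; inactive means no replicate passes 50% inhibition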;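 further: signal counts dimethyl H3K9 product captured on neutravidin plate; 0% = median of DMSO wells and 100% = 0.3 times that DMSO median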
Target sequence (Q9H3R0 1-420 limits assumed): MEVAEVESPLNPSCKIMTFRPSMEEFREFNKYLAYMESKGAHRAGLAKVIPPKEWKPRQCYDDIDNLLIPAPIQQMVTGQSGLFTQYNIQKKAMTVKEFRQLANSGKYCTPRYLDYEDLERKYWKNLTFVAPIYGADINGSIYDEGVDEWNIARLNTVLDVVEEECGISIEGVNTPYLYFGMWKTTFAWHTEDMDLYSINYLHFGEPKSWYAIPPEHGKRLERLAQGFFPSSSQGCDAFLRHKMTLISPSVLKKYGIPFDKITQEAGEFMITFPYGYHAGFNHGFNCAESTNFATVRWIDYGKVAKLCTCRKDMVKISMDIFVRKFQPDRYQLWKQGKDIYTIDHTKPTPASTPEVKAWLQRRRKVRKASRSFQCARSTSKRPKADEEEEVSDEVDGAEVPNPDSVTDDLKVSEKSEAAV
KLK7 act conf – confirmation of human kallikrein-7 zymogen activators. shares compounds with proKLK7 act. purified proKLK7, EDANS-DABCYL substrate fluorescence; scaled: vehicle 0, mature enzyme 100. activation, % at 7 µM. 3,200 tested, 68% active;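 active means activation, as change over the incubation, above the mean of all tested compounds plus 3 SD, cut at about 13% in these data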
EDANS-DABCYL int – optically interferes with EDANS-DABCYL signal, flagging KLK7 hits; shares compounds with proKLK7 act; EDANS-DABCYL substrate fluorescence interference, no enzyme, 4 h; solvent 0%, active enzyme control 100%; activation, % at 7 µM; 3,200 tested, 80% active; AID 686952;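 active means activation above the all-compound mean plus 3 SD, ignoring values outside control-based bounds, cut at about 4.8% in these data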;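 further: value is the 4 h activation minus the activation read at time zero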
Active calls of the source: *; i = inactive; ? = inconclusive; / = no result shown.

SMILES	NR2E3 ag-1	proKLK7 act	ADAM17 inh	ADAM10 inh	NR2E3 ag-2	JMJD2C inh	KLK7 act conf	EDANS-DABCYL int
COc1ccc(-c2cc(=O)c3cccc(CC(=O)O)c3o2)cc1	/	79*	i	i	/	/	83*	81*
CCOC(=O)c1cc2ccc3ccccc3c2oc1=O	2	53*	i	i	10	-6	74*	76*
COc1ccc2c(c1)CCC1(C)CC(=O)C(Br)=C21 (stereo unspecified)	/	124*	i	i	-17	/	71*	76*
CO[C@H]1CN(C)C(=O)c2cc(NC(=O)C3CCCC3)ccc2OC[C@@H](C)NC[C@H]1C	/	0	-2	-9	/	/	/	/
N#Cc1c(C(F)(F)F)cc(-c2ccc(F)cc2)[nH]c1=O	2	8	-401	i	-7	-22	/	/
CN(C(=O)c1ccc2c(c1)C(=O)N(CCC1=CCCCC1)C2=O)C1CCCCC1	0	0	2	4	-16	-7	/	/
COc1ccc(C2=Nc3ccccc3NC(=O)C2N(C(=O)c2cnc(C)cn2)c2ccc(N3CCOCC3)cc2)cc1 (stereo unspecified)	/	0	-2	-4	-17	/	/	/
CCCCCCCCN1C(=O)[C@@H](CC(=O)N2CCN(C(=O)OCC)CC2)C[C@@]2(C(=O)OC)C1=C[C@H](C(C)C)O[C@@H]2C1CC1	/	1	-1	1	/	/	/	/
CC1Nc2ccccc2C(=O)N1NS(=O)(=O)c1ccccc1 (stereo unspecified)	5	21*	-61	-179	7	-7	4	4.5*
COc1ccc(-c2cc3ccc(OCC(C)=O)cc3oc2=O)cc1	5	27*	-435	i	-120	11	-7	-4
O=C(Cc1ccccc1)N1CCCC(c2nc(-c3ccc(S(=O)(=O)N4CCCC4)cc3)no2)C1 (stereo unspecified)	-1	0	-4	1	-16	7	/	/
CC1CCN(C(=O)C2CCC(CNS(=O)(=O)c3ccc4c(c3)C(C)(C)C(=O)N4C)CC2)CC1 (stereo unspecified)	/	0	2	-11	-17	/	/	/
O=C(O)COc1ccc2nsnc2c1Cl	-13	19*	-113	-384	-4	-4	27*	24*
Cc1coc2cc3oc(=O)c(CC(=O)N[C@@H](CC(C)C)C(=O)O)c(C)c3cc12	-1	12	-98	-229	-20	6	/	/
CCCCS(=O)(=O)N1CCN(S(=O)(=O)c2cccs2)CC1	0	0	0	-6	-1	-7	/	/
CCc1cc(=O)oc2cc(C)cc(OCC(C)=O)c12	3	13*	-122	-276	0	4	12	17*
CCN(CC)CCn1c2ccccc2c2cnc(N)c(C#N)c21	2	18*	-121	-427	-54	-4	7	3
CC1(C)Cc2c(ccc3ccccc23)C2=C(C(=O)N3CCCC3)C(=O)C(=O)N21	/	13*	-16	-38	-48	-27	2	1
Cc1c(-c2cccc(NC(=O)c3cccs3)c2)nc2ncccn12	3	62*	i	i	3	1	47*	62*
O=S(=O)(NCC1CCCO1)c1ccc(Cl)c2ccccc12 (stereo unspecified)	/	0	0	6	-19	/	/	/
NNC(=O)c1ccc2nc(-c3ccc(Br)cc3)cn2c1	8	5	-15	-76	-67	2	/	/
Cc1ccc(C)n1-c1nccc(-c2ccco2)n1	0	81*	i	i	-20	-6	113*	127*
CSc1ccccc1C(=O)Nc1nc2ccccc2[nH]1	6	0	-3	8	-64	7	/	/
CCN1C=C(C(=O)OC)C(c2cccc(OC)c2OC)C(C(=O)OC)=C1	3	45*	i	i	-12	-7	76*	74*
CC1(C)O[C@@H]2[C@H](O1)[C@@H](COS(=O)(=O)O)O[C@H]2n1c(=S)[nH]c2c(=O)[nH]c(N)nc21	0	0	-3	3	-5	-4	/	/
SMILES	NR2E3 ag-1	proKLK7 act	ADAM17 inh	ADAM10 inh	NR2E3 ag-2	JMJD2C inh	KLK7 act conf	EDANS-DABCYL int
O=C(O)c1cc(NC(=O)c2ccc(Cl)c([N+](=O)[O-])c2)cc(C(=O)O)c1	1	0	3	-8	-3	-27	/	/
Cc1coc2c(C)c3oc(=O)c(CCC(=O)NCCC(=O)O)c(C)c3cc12	0	8	-26	-62	-5	-1	/	/
CN1CCN(Cc2c(O)ccc3cc(-c4ccccn4)c(=O)oc23)CC1	0	67*	i	i	-7	-19	77*	69*
CCN1CCN(c2nc3c(C)cccn3c(=O)c2/C=C(\C#N)C(=O)NCCOC)CC1	-1	30*	-159	i	-1	-11	20*	21*
Cc1ccc(C(=O)Nc2ccc(NC(=O)c3ccc(C)o3)cc2)o1	1	29*	-2	0	-10	0	31*	18*
Cc1cccn2c(=O)c3cc(C(=O)NCc4ccco4)c(=N)n(C(C)C)c3nc12	-1	26*	-317	i	-8	8	7	4
CN=C1c2cc3cc(OC)ccc3n2CCN1C	0	1	-8	-19	10	4	/	/
COc1ccc(S(=O)(=O)N(C)C)cc1NS(=O)(=O)c1ccc(F)c(F)c1F	0	-1	-1	1	5	-1	/	/
C[C@@H]1COc2cc(Br)ccc2S(=O)(=O)N1Cc1cn(Cc2ccc(C(F)(F)F)cc2)nn1	/	-1	-2	5	/	/	/	/
CCCCn1c(=O)nc2n(-c3ccccc3C)c3ccccc3cc-2c1=O	3	2	-56	-219	-22	-2	/	/
C[C@@]12C(=O)Nc3ccc(Br)cc3C(=O)N1[C@H]1c3cc(Br)ccc3OC[C@@H]1[C@@H]2c1ccccc1	2	-1	5	10	-5	15	/	/
CC(C)N(C(=O)[C@H]1C[C@H](CC(=O)NCCc2ccccn2)C(=O)N2CCc3c([nH]c4cc(-c5ccco5)ccc34)[C@]12C)C(C)C	/	184*	-458	i	-29	/	29*	30*
Cc1ccc(C)c(S(=O)(=O)N(C)C2(C)CCS(=O)(=O)C2)c1 (stereo unspecified)	0	0	0	-10	-4	-9	/	/
CC(C)N1CC(C(=O)Nc2ccc(F)c(Cl)c2)CC1=O (stereo unspecified)	1	0	-1	2	13	11	/	/
NC(=O)COc1ccc2cc(-c3ccccc3)c(=O)oc2c1	3	59*	i	i	-16	38	63*	64*
COc1cccc2[nH]c3c(Cl)ncnc3c12	-5	17*	-354	i	-23	-3	32*	31*
CC(C)[C@H](NC(=O)OCc1ccccc1)C(=O)OCc1cc(=O)oc2cc(O)ccc12	1	28*	-118	-334	8	1	62*	60*

Source: PubChem BioAssay (several laboratories)
